Measurements published in ChEMBL document CHEMBL3580629, “Diterpenoids and Triterpenoids from the Resin of Bursera microphylla and Their Cytotoxic Activity” (J Nat Prod, 2015).

Assays:
Assay type in all cases: functional, cell-based; call rule not given here
[1] = Cytotoxic activity against mouse M12.C3.F6 cells assessed as reduction in cell viability incubated for 48 hrs by MTT assay
Procedure, shortened: (§1)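 Cells seeded at 1 × 10^4 per well and left 24 h at 37 °C, 5% CO2 to attach, then given test substances at 200 to 0.05 μM for 48 h. Substances were dissolved in DMSO and diluted in medium (0.06–2.0% DMSO in cultures). MTT (5 mg/mL stock) was added for the final 4 h, and formazan was dissolved in acidic isopropanol. Absorbance was read at 570/650 nm against vehicle (100%). IC50 came from nonlinear regression of log-normalized data, six doses in triplicate, at least three experiments.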

HeLa = test: Cytotoxic activity against human HeLa cells assessed as reduction in cell viability incubated for 48 hrs by MTT assay; procedure, shortened: as §1
RAW264.7 = test: Cytotoxic activity against mouse RAW264.7 cells assessed as reduction in cell viability incubated for 48 hrs by MTT assay; procedure, shortened: as §1
A549 = test: Cytotoxic activity against human A549 cells assessed as reduction in cell viability incubated for 48 hrs by MTT assay; procedure, shortened: as §1
PC-3 = test: Cytotoxic activity against human PC3 cells assessed as reduction in cell viability incubated for 48 hrs by MTT assay; procedure, shortened: as §1
[2] = Mus musculus, RAW264.7, 48 h, read-out: IC50

For `CC(C)=CCC/C(C)=C/C/C=C(\C)[C@H]1CCC2[C@@]3(C)CC[C@H](O)C(C)(C)C3CC[C@]21C` (stereo partly specified), the IC50 [1] was “Not Active”, the IC50 (HeLa) was “Not Active” and the IC50 (RAW264.7; raw264.7) was “Not Active”. For the same compound, the IC50 (A549) was “Not Active” and the IC50 (PC-3; pc-3) was “Not Active”.

In the case of `CC(C)=CCC/C(C)=C/C/C=C(\C)[C@H]1CCC2[C@@]3(C)CCC(=O)C(C)(C)C3CC[C@]21C` (stereo partly specified), the IC50 [1] is reported as “Not Active”, the IC50 (HeLa) is reported as “Not Active” and the IC50 (RAW264.7; raw264.7) is reported as “Not Active”. The IC50 (A549) was “Not Active” and the IC50 (PC-3; pc-3) was “Not Active”.

In the case of `CC(=O)O[C@@]1(C(C)C)C/C=C(\C)CC[C@@H]2O[C@@]2(C)CC/C=C(\C)CC1` (relative stereo), the IC50 [1] is reported as “Not Active”, the IC50 (HeLa) is reported as “Not Active” and the IC50 (RAW264.7; raw264.7) is reported as “Not Active”. The IC50 (A549) was “Not Active” and the IC50 (PC-3; pc-3) was “Not Active”.

`CC(=O)OC[C@H](Cc1ccc2c(c1)OCO2)[C@H](COC(C)=O)Cc1ccc2c(c1)OCO2` gave an IC50 (RAW264.7; [2]) of 9800 nM.

Compound `COc1cc(C[C@@H]2COC[C@H]2Cc2ccc3c(c2)OCO3)cc(OC)c1OC` has an IC50 (RAW264.7; [2]) of 400 nM.

With `COc1cc(C[C@@H](COC(C)=O)[C@H](COC(C)=O)Cc2ccc3c(c2)OCO3)cc(OC)c1OC` the IC50 ([1]; Mus musculus, 48 h, read-out: IC50) was 2500 nM and the IC50 (RAW264.7; [2]) was 200 nM.

In the case of `COc1cccc2c1C(=O)c1c(O)c3c(c(O)c1C2=O)C[C@@](O)(C(=O)CO)C[C@@H]3O[C@H]1C[C@H](N)[C@H](O)[C@H](C)O1` [DOXORUBICIN], the IC50 (RAW264.7; [2]) is reported as 630 nM and the IC50 (PC-3; Homo sapiens, PC-3, 48 h, read-out: IC50) is reported as 3180 nM.
